Hits are enriched below; roughly 4.1% of the tested compounds scored in any of these assays.
KCNQ1 block = inhibitors of human KCNQ1 potassium channel; actives 1.3% (n = 310,000); B-score at 10 µM; AID 2642; P51787; CHO-K1 KCNQ1, FluxOR thallium flux fluorescence; hits give high values;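 active = compounds whose thallium flux B-score, printed positive for inhibition, exceeds three library SD while starting fluorescence stays within three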;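 note: channel opened by potassium depolarization with thallium stimulus after 20 min compound exposure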
KCNK3 inh = human KCNK3 channel inhibition, primary screen; CHO-KCNK3 thallium flux, FluxOR fluorescence; hits give low values; B-score at 10 µM; O14649; actives 0.84% (n = 340,000);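 active = B-score under library mean minus 4 SD, starting fluorescence ratio at most library mean plus 5 SD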;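 note: more negative B-score means stronger inhibition of thallium flux through KCNK3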
Target sequence (O14649 whole entry, looked up): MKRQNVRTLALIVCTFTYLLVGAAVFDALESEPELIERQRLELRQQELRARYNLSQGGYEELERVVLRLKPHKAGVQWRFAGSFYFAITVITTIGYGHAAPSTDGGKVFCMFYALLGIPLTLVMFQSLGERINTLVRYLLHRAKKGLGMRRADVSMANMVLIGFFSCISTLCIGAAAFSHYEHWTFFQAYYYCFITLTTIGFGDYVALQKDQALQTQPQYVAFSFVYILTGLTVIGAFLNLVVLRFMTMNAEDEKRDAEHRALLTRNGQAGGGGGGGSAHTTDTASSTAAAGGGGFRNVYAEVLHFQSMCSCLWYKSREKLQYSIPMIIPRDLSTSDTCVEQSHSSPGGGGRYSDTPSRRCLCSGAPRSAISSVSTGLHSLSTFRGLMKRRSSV
KCNQ1 pot = potentiates or activates the human KCNQ1 potassium channel. P51787. CHO-K1 KCNQ1, thallium flux FluxOR fluorescence; hits give high values. B-score at 10 µM. actives 0.35% (n = 310,000);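 active = fluorescence ratio B-score, a plate-corrected score, at least three library SD, with initial intensity B-score within 5 SD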
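assay system = KCNQ1-transfected CHO-K1 cells | medium = assay buffer with matched DMSO | probe or stimulus = depolarizing K+/Tl+ stimulus, K2SO4 and Tl2SO4 each 12.5 mM in 5x stock | dosing = single dose | incubation = dye 90 min, compound 20 min, room temperature | detection = kinetic FluxOR fluorescence, 10 s baseline plus 110 s post-stimulus | evaluation = ratio B score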
Cl transport mod = modulators of human KCC2 chloride dependent transport. B-score of Tl+ flux slope (higher = more flux/activation; lower = inhibition) at 10 µM. KCC2 cells, thallium flux FluoZin-2 fluorescence. AID 1456. Q9H2X9. actives 2.2% (n = 190,000);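 active = thallium flux slope and its plate-corrected score both differing from the plate sample mean at a set confidence after two filtering rounds, in either direction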;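 note: slope of fluorescence scaled to starting intensity during 10 to 20 s after thallium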
KCNK9 inh = human KCNK9 channel inhibition. B-score at 10 µM. AID 488922. HEK293 KCNK9, FluxOR thallium flux fluorescence; hits give low values. actives 1.2% (n = 310,000). Q9NPC2;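 active = ratio B-score over 3 SD below the library mean, with starting fluorescence within 5 SD of its mean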;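 note: negative B-score means less thallium flux so channel inhibition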
Target sequence (Q9NPC2 whole entry, looked up): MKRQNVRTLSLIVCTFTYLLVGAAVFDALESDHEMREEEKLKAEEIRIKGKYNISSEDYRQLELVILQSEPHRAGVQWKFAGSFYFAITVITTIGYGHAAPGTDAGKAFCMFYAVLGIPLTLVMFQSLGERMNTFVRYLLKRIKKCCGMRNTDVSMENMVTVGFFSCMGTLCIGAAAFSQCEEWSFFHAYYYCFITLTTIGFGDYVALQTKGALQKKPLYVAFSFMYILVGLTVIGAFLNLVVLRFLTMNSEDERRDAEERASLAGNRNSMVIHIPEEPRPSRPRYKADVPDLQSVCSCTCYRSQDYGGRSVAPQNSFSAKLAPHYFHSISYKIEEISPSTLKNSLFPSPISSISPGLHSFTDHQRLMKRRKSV
hERG protect = compounds protecting human hERG from proarrhythmic drug block | Q12809 | CHO-hERG, FluxOR thallium flux, dofetilide IC70 present | activation (rescue from dofetilide block), less the hit threshold, % at 10 µM | actives 0.51% (n = 310,000) | AID 1511;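 active = activation above the mean of controls blocked by dofetilide plus 5 SD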;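 note: thallium influx through hERG after potassium depolarization seen as dye fluorescence rise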
KCC2 sec1 = KCC2 (human) modulation, secondary assay. shares compounds with Cl transport mod. HEK293-KCC2, thallium flux, FluoZin2 fluorescence; hits give high values. normalised thallium flux (F/F0 slope) at 10 µM. actives 15% (n = 3,700). AID 1713;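 active = thallium flux slope above the same plate's solvent-only control mean plus 3 SD; inconclusive = the two replicate wells disagree; inactive = no significant difference from solvent-only control wells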
KCC2 bumet counter = thallium flux despite bumetanide block in KCC2 cells, secondary assay 3. HEK293-KCC2 + bumetanide/ouabain, thallium flux FluoZin2; hits give high values. AID 1714. normalized thallium flux at 10 µM. shares compounds with Cl transport mod. actives 49% (n = 3,700);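 active = thallium entry rate above the same plate's blocked-transporter control wells by more than 3 SD; inconclusive = the two repeat wells disagree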;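 note: raw slope of fluorescence over initial fluorescence between 10 and 20 s after thallium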
KCC2 secondary2 = KCC2 (human) modulation, second secondary assay. AID 1715. shares compounds with Cl transport mod. HEK293-KCC2, thallium flux FluoZin2 fluorescence; actives lie on both sides; F/F0 rise rate, 10–20 s post-thallium. normalized thallium flux at 10 µM. actives 23% (n = 3,700);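 active = thallium flux slope more than 3 SD above or below the plate's solvent-only control mean, mostly below; inconclusive = the two repeat wells disagreed; inactive = no significant shift from solvent-only controls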;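 note: raw slope with 0.1% DMSO as baseline and bumetanide as block control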
HEK counter1 = acts in parental HEK cells, KCC2 counter-screen. shares compounds with Cl transport mod. HEK293 parental cells, thallium flux FluoZin2, ouabain; baseline-ratio fluorescence slope, 10–20 s after thallium. thallium flux rate (normalised fluorescence) at 10 µM. actives 46% (n = 3,700). AID 1716;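 active = thallium flux rate significantly above the same plate's solvent-only control wells, beyond their mean plus 3 SD; inconclusive = the two replicate wells gave conflicting results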
KCC2 retest ouab = modulates human KCC2 on retest with ouabain; shares compounds with Cl transport mod; HEK293-KCC2, thallium flux FluoZin2 fluorescence; bidirectional: low = inhibitor, high = activator; raw Tl+ flux slope (below DMSO = inhibition, above = activation) at 10 µM; actives 48% (n = 3,700); AID 1717;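 active = thallium flux slope beyond 3 SD from same-plate DMSO control mean in most replicates, usually higher, sometimes lower; inconclusive = repeat tests gave conflicting results; inactive = no significant difference from controls in most replicates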;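 note: slope of initial-normalized fluorescence between seconds 10 and 20 after thallium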
HEK counter2 = acts in parental HEK cells, second KCC2 counter-screen; thallium flux slope at 10 µM; actives 33% (n = 3,700); shares compounds with Cl transport mod; HEK293 parental, thallium flux FluoZin-2 fluorescence slope;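 active = thallium flux slope above the same plate's solvent-control mean plus 3 SD in both duplicate wells; inconclusive = duplicate wells that disagreed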;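 note: run without ouabain in cells lacking the KCC2 cotransporter; slope of fluorescence scaled to its starting value between 10 and 20 s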
* hit, by the source's call; i = inactive; ? = inconclusive; / = no result shown.

SMILES	KCNQ1 block	KCNK3 inh	KCNQ1 pot	Cl transport mod	KCNK9 inh	hERG protect	KCC2 sec1	KCC2 bumet counter	KCC2 secondary2	HEK counter1	KCC2 retest ouab	HEK counter2
C/C(=N/Nc1ccc(C(=O)c2c(C)cc3ccccn23)cc1[N+](=O)[O-])c1ccc(O)cc1	/	i	/	/	/	/	/	/	/	/	/	/
CCOC(=O)c1sc(N2N=C(C)C(N=Nc3cccc(C)c3)C2=O)nc1C (configuration not stated)	i	i	i	21.9*	i	-6.3	0.00666	0.0264*	0.0384*	0.0161*	0.0355*	0.0185*
Cn1c(SCc2c(Cl)cccc2Cl)nnc1-c1cccs1	i	i	i	-4.64*	i	-15.2	0.00758	0.00392	0.0273	?	?	0.00932
COCc1cc(N2CCCC2)nc(-c2ccccc2)n1	i	i	i	-3.51*	i	-3.9	0.00662	0.00417	0.0279	0.00671	0.0182	0.00956
Cn1c(SCC(=O)Nc2nc3c(s2)CCCC3)nnc1-c1ccccc1	i	i	i	-4.83*	i	-9.8	0.00741	0.0054	0.0231*	0.00816	0.0176*	0.0117
COC1c2ccccc2C(=O)N1CCc1ccc(Cl)cc1 (configuration not stated)	i	i	i	/	i	-4.8	/	/	/	/	/	/
c1coc(C2=NCCc3ccccc32)c1	i	i	i	/	i	0.7	/	/	/	/	/	/
Cc1ccc(-c2cc(-c3n[nH]c(=S)n3C)c3ccccc3n2)cc1	i	i	i	10.7*	i	-14.7	0.00915	0.0444*	0.0312	0.0122*	?	?
O=S(=O)(c1ccccc1)N1CCn2c(nc3ccccc32)C1	i	i	i	/	i	-4.8	0.00881	?	0.0341	0.00744	0.0183	0.0109
O=C(O)/C(=C\c1cccc(F)c1)c1ccc(S(=O)(=O)N2CCCCC2)s1	i	i	i	-5.6*	i	-2.9	0.00826	0.00637	0.0321	0.00724	0.0138*	0.0108
CCOc1cccc(-c2cc(-c3n[nH]c(=S)n3CC)c3ccccc3n2)c1	i	i	i	/	i	-5.4	0.00894	0.0724*	0.0306	0.0152*	?	?
Cc1cccc(N2CCN(C(=O)c3ccc4ccccc4c3)CC2C)c1 (configuration not stated)	/	i	/	/	/	/	/	/	/	/	/	/
COc1ccc(N(CC(=O)NC2CCCCC2)C(=O)CCCC(=O)Nc2ccccn2)cc1	i	i	i	/	i	-10.1	/	/	/	/	/	/
O=C(CN1CCN(c2ccccn2)CC1)Nc1ccc2ccccc2c1	i	i	i	/	i	-7.6	0.00661	0.00416	0.0287	0.0077	0.0171	0.00975
Nc1ccc2oc(-c3cccs3)nc2c1	i	i	i	-3.89*	i	-12.4	0.00703	0.00525	0.031	0.00845	0.0187	0.0114
COc1cc2c(c(OC)c1OC)C(=O)CO2	/	i	/	/	/	/	/	/	/	/	/	/
Cc1ccccc1C(=O)N1CCN(c2ccc(NC(=S)NC(=O)c3cccs3)cc2)CC1	i	i	i	3.23	i	-12.7	0.0097	0.0146*	0.0312	0.00819	0.0203	0.0107
CCOCCn1c(CN2CCN(CC)CC2)nc2c1c(=O)n(C)c(=O)n2C	i	i	i	6.27*	i	-2.8	0.00967	0.00703	0.0369	0.00768	0.0229	0.0112
Cc1ccc(Nc2c([N+](=O)[O-])c(=O)oc3ccccc23)cc1C	i	i	i	-2.81*	i	-10.0	0.0178	0.00421	0.0295	?	0.014	0.00898
COc1cccc(/C=N/Nc2snc(SC)c2C#N)c1O	i	i	i	31.5*	i	-7.6	0.0229*	0.0822*	0.0376	0.0392*	0.0554*	0.0143*
O=C(NC(=S)NC1CCCCC1)c1ccccc1	i	i	i	/	i	-6.0	/	/	/	/	/	/
CCOc1ccccc1N1CCN(c2nc3ccccc3nc2C(C#N)C(=O)OC)CC1 (configuration not stated)	i	i	i	/	i	-9.3	0.00581	0.00417	0.0289	0.00677	0.0182	0.0101
O=C(CN1CCCC1)Nc1ccc(OC(F)(F)F)cc1	i	i	i	/	i	-5.0	/	/	/	/	/	/
COc1ccc(-c2csc(/C(C#N)=C\c3ccc(OC)c([N+](=O)[O-])c3)n2)cc1	i	i	i	1.24	i	-10.1	/	/	/	/	/	/
O=c1c2oc3ccccc3c2[nH]c(=S)n1-c1ccc(F)cc1	i	i	i	1.69	i	-17.3	/	/	/	/	/	/
CCCn1c(-c2cccs2)nc2ccccc21	i	i	i	-1.05	i	-7.6	/	/	/	/	/	/
O=C(NCc1ccco1)c1cccc2c1C(=O)c1ccc(/C=C/c3ccccc3)cc1S2(=O)=O	/	i	/	/	/	/	/	/	/	/	/	/
O=C(c1cnccn1)N1CCCC(N2CCN(c3cccc(Cl)c3)CC2)C1 (configuration not stated)	i	i	i	/	i	-6.8	/	/	/	/	/	/
CCS(=O)(=O)NCc1ccc2c(c1)cc(C)n2C	i	i	i	-3.1*	i	-5.0	0.0058	0.00515	0.0299	0.00779	0.0188	0.0111
c1cncc(-c2nnc(SCc3cccc4ccccc34)o2)c1	i	i	i	-4.29*	i	-17.4	0.00874	0.0064	0.0289	0.00637	0.02	0.00919
